{"source": "paper PMC2748811", "about": "(The Biochemical journal, 2009)", "molecules": {"B1": {"name": "PRHIV-2-OX: oxidized HIV-2 PR (protein, UniProt P04584 514-612, looked up)", "Protease": "PQFSLWKRPVVTAYIEGQPVEVLLDTGADDSIVAGIELGNNYSPKIVGGIGGFINTKEYKNVEIEVLNKKVRATIMTGDTPINIFGRNILTALGMSLNL", "modifications": "Protease oxidized"}}, "key": {"[1]": {"biological_target": "T1, PRMDR (multi-drug-resistant HIV-1 PR) (Human immunodeficiency virus type 1 group M subtype B, UniProt P04585, A559V/I542V/I581L/K533R/L498I/L551P/L578M/V570T)", "test": "Co-elution of inhibitors with PRMDR on size-exclusion chromatography", "assay_type": "binding", "conditions": "for co-elution with PRMDR: MS detection", "in_short": "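PR_MDR was diluted to 0.25–2 μM subunit concentration in 150 mM ammonium acetate (pH 5.4) with 0.1 mg·ml⁻¹ BSA (final). The active-site inhibitor came from a 1 mM stock in 100% DMSO. Samples were incubated at 37 °C, and 8 μl was injected onto a BioSep SEC3000 column run isocratically at 0.35 ml·min⁻¹ in the same buffer. Detection was by fluorescence and by MS in SIM mode on chosen molecular ions.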"}, "[2]": {"test_system": "PRWT (wild-type HIV-1 PR)", "test": "Co-elution of active-site inhibitors with PRWT on size-exclusion chromatography", "assay_type": "binding", "conditions": "results not shown"}, "[3]": {"biological_target": "T1, PRMDR (multi-drug-resistant HIV-1 PR)", "assay_type": "biochemical", "conditions": "for relative potency at inducing monomer formation: dose–response data, results not shown"}, "HIV-1 PR dimerization": {"test_system": "HIV-1 PR dimerization", "test": "Size-exclusion chromatography elution of HIV-1 PRs", "assay_type": "biochemical", "conditions": "1 μM (PRT26A 2 μM); 37 °C 60 min"}, "PRT26A": {"biological_target": "PRT26A", "conditions": "read-out: dissociation constant (Kd); ref [30]; cited from earlier work"}, "[4]": {"test_system": "monomeric and dimeric forms of PR", "conditions": "13C-labelled tryptophan residues of PR; ref [21]; cited from earlier work"}, "[5]": {"biological_target": "T1, PRMDR (multi-drug-resistant HIV-1 PR)", "test": "PR activity with fluorescent PR substrate after peptide treatment", "assay_type": "biochemical", "conditions": "16 h at 37 °C, PRMDR 1 μM; for PR activity: untreated 2.6"}, "[6]": {"biological_target": "T1, PRMDR (multi-drug-resistant HIV-1 PR)", "conditions": "ref [20]; cited from earlier work"}, "[7]": {"biological_target": "T1, PRMDR (multi-drug-resistant HIV-1 PR)", "assay_type": "biochemical", "conditions": "25 μM P27; PRMDR 1 μM; 16 h at 37 °C; excitation 280 nm", "in_short": "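PR_MDR (1 μM final) was incubated 16 h at 37 °C with 25 μM peptide dimerization inhibitor in 150 mM ammonium acetate containing 100 μg·ml⁻¹ BSA. An 8 μl sample was run by SEC in running buffer at pH 5.4, 0.35 ml·min⁻¹ isocratic. Fluorescence was read at 280 nm excitation and 350 nm emission, with emission spectra from 325–375 nm taken at each peak apex against reference spectra at 10.2 and 12 min. MS used SIM at m/z 1086 (10⁺).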"}, "[8]": {"test_system": "PR dimerization within infected cells", "conditions": "fluorescence resonance energy transfer assay; ref [32]; cited from earlier work"}, "PRWT": {"test_system": "PRWT", "conditions": "5 min pre-incubation with ≤25 nM PRWT; ref [16]; cited from earlier work"}, "PRMDR dimer": {"test_system": "PRMDR dimer", "assay_type": "binding, HIV-1", "conditions": "16 h at 37 °C; for Kd: 150 mM ammonium acetate pH 5.4"}, "[9]": {"test_system": "HIV-1 PR (autoproteolysis)", "test": "PR stability and autoproteolysis", "assay_type": "biochemical", "conditions": "for autoproteolysis (SDS/PAGE): 20 h at 40 μM, 20 °C; for autoproteolysis (RP-HPLC–MS): after incubation in 150 mM ammonium acetate pH 5.4, results not shown", "in_short": "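Wild-type and multi-drug-resistant HIV-1 PR incubated 16–24 h in ammonium acetate buffer, with or without 1 mM TCEP. Activity read with a fluorescent PR substrate, mean ± S.D. Cleavage checked on Coomassie-stained 10 % Bis/Tris SDS/PAGE. Alternatively, 37 °C samples were quenched with solid guanidine hydrochloride (6 M final) for RP-HPLC, gradient to 95 % solvent B, monitored at 205/276 nm and by electrospray MS.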"}, "HIV-2 PR dimerization": {"test_system": "HIV-2 PR dimerization", "test": "Size-exclusion chromatography elution of oxidized HIV-2 PR", "assay_type": "biochemical", "conditions": "after hydrogen peroxide treatment; results not shown"}, "[10]": {"conditions": "25 μM P27, PRMDR 1 μM, 16 h at 37 °C, MS"}, "[11]": {"conditions": "PRMDR 0.25–2 μM, approximate, MS"}, "[12]": {"conditions": "20 h at 37 °C, 150 mM ammonium acetate pH 5.4, 2 μM PR, n = 3"}}, "note": "Where “and” joins values, the source holds several entries; their conditions need not be identical. Equal entries are not always repeated. Where two headings read alike, the source gives them in different places.", "data": [{"molecule": "CC(C)c1nc(CN(C)C(=O)N[C@H](C(=O)N[C@@H](Cc2ccccc2)C[C@H](O)[C@H](Cc2ccccc2)NC(=O)OCc2cncs2)C(C)C)cs1", "note": "[ritonavir]", "values": [{"measurement": "co-elution with PRMDR", "setting": "[1]", "value": "did not elute with PRMDR"}, {"measurement": "co-elution with PRWT", "setting": "[2]", "value": "co-elute with PRWT"}]}, {"molecule": "Ac-TLNF [acetylated-TLNF, reference compound]", "values": [{"measurement": "relative potency at inducing monomer formation", "setting": "[3]", "value": "P27 > CTLNF > Ac-CTLNF > Ac-TLNF"}]}, {"molecule": "PRT26A: autoproteolysis-resistant and monomeric HIV-1 PR", "values": [{"measurement": "elution time by MS", "setting": "HIV-1 PR dimerization", "value": "11.2 min and 11.0 min"}, {"measurement": "Kd", "setting": "PRT26A", "value": "> 1000", "unit": "µM"}]}, {"molecule": "Ac-SEYL-OH", "values": [{"measurement": "interaction with PR by NMR", "setting": "[4]", "value": "interaction of a peptide dimerization inhibitor (Ac-SEYL-OH) with both monomeric and dimeric forms of PR"}]}, {"molecule": "PQITLRKKRRQRRRPPQVSFNFCTLNF [P27]", "values": [{"measurement": "PR activity", "setting": "[5]; 25 μM P27", "value": 1.85, "unit": "RFU min^−1 · μg^−1"}, {"measurement": "decrease in PRMDR enzyme activity", "setting": "[5]; 50 μM P27", "value": 99, "unit": "%"}, {"measurement": "PR activity", "setting": "[5]; 50 μM P27", "value": 0.0, "unit": "RFU min^−1 · μg^−1"}, {"measurement": "inhibition of PRMDR activity", "setting": "[6]", "value": "inhibit PRMDR activity"}, {"measurement": "PRMDR elution time, dimer peak", "setting": "[3]; [10]", "value": 10.8, "unit": "min"}, {"measurement": "PRMDR elution time, monomer peak", "setting": "[3]; [10]", "value": 11.3, "unit": "min"}, {"measurement": "monomer induced", "setting": "[3]; 25 μM P27, PRMDR at 0.5 μM", "value": 80, "unit": "%"}, {"measurement": "monomer induced", "setting": "[3]; 25 μM P27, PRMDR at 1 μM", "value": "approx. 40%"}, {"measurement": "time to clear evidence of monomer formation", "setting": "[3]; 50 μM P27", "value": "≤ 4", "unit": "h"}, {"measurement": "time to maximum effect / plateau of monomer formation", "setting": "[3]; 50 μM P27, PR 1 μM", "value": "10 to 12", "unit": "h"}, {"measurement": "time of peak absolute amount of detectable monomer", "setting": "[3]; 50 μM P27, steadily decreased thereafter", "value": "6 to 8", "unit": "h"}, {"measurement": "PRMDR peak elution time", "setting": "[3]; 50 μM peptide, PRMDR 1 μM, 16 h at 37 °C, MS m/z 1086", "value": 11.3, "unit": "min"}, {"measurement": "total PRMDR not recovered after treatment as compared to untreated", "setting": "[3]; P27, PRMDR 1 μM, 16 h", "value": "approx. 20%"}, {"measurement": "relative potency at inducing monomer formation", "setting": "[3]", "value": "P27 > CTLNF > Ac-CTLNF > Ac-TLNF"}, {"measurement": "emission maximum λmax, dimer", "setting": "[7]", "value": 346, "unit": "nm"}, {"measurement": "emission maximum λmax, monomer", "setting": "[7]", "value": 352, "unit": "nm"}, {"measurement": "block of PR dimerization within infected cells", "setting": "[8]", "value": "block PR dimerization within infected cells"}]}, {"molecule": "CTLNF [reference compound]", "values": [{"measurement": "relative potency at inducing monomer formation", "setting": "[3]", "value": "P27 > CTLNF > Ac-CTLNF > Ac-TLNF"}, {"measurement": "IC50", "setting": "PRWT", "value": 150, "unit": "µM"}]}, {"molecule": "CSC[C@H](NC(=O)COc1cccc2cnccc12)C(=O)N[C@@H](Cc1ccccc1)[C@H](O)C(=O)N1CSC[C@H]1C(=O)NC(C)(C)C", "note": "[KNI-272]", "values": [{"measurement": "co-elution with PRMDR", "setting": "[1]", "value": "did not elute with PRMDR"}, {"measurement": "co-elution with PRWT", "setting": "[2]", "value": "co-elute with PRWT"}]}, {"molecule": "Cc1ccccc1CNC(=O)[C@H]1N(C(=O)[C@@H](O)[C@H](Cc2ccccc2)NC(=O)c2cccc(O)c2C)CSC1(C)C", "note": "[JE-2147]", "values": [{"measurement": "correlation coefficient, JE-2147 area vs PRMDR area by MS", "setting": "[1]; MS, PRMDR dose–response", "value": 0.997}, {"measurement": "elution time of inhibitor co-eluting with PRMDR", "setting": "[1]; molecular ion of inhibitor by MS, PRMDR also 10.8 min", "value": 10.8, "unit": "min"}, {"measurement": "effect on PRMDR elution", "setting": "[3]; 1 μM JE-2147, PRMDR 0.25–2 μM, 16 h at 37 °C", "value": "PRMDR eluted as the earlier form (dimer)"}]}, {"molecule": "PRMDR: multi-drug-resistant HIV-1 PR with L10I, K45R, I54V, L63P, A71V, V82T, L90M and I93L", "values": [{"measurement": "elution time, earlier-eluting (dimer) PRMDR peak", "setting": "PRMDR dimer; [11]", "value": "~10.8", "unit": "min"}, {"measurement": "elution time, later-eluting (monomer) PRMDR peak", "setting": "PRMDR dimer; [11]", "value": "~11.3", "unit": "min"}, {"measurement": "Kd", "setting": "PRMDR dimer; read-out: apparent Kd for dimer dissociation, as dimeric concentration, dimeric concentration", "value": "~0.25", "unit": "µM"}, {"measurement": "Kd", "setting": "PRMDR dimer; read-out: apparent Kd for dimer dissociation, monomeric concentration", "value": "~0.5", "unit": "µM"}, {"measurement": "autoproteolysis (SDS/PAGE)", "setting": "[9]; 150 mM ammonium acetate pH 5.4", "value": "remained intact"}, {"measurement": "PR activity after incubation", "setting": "[9]; [12]", "value": "remained unaffected"}, {"measurement": "autoproteolysis (RP-HPLC–MS)", "setting": "[9]", "value": "remained intact"}, {"measurement": "elution time by MS", "setting": "HIV-1 PR dimerization", "value": 10.8, "unit": "min"}]}, {"molecule": "PRWT: wild-type HIV-1 PR", "values": [{"measurement": "autoproteolysis (SDS/PAGE)", "setting": "[9]; 150 mM ammonium acetate pH 5.4", "value": "extensive autoproteolysis"}, {"measurement": "PR activity lost", "setting": "[9]; [12]", "value": "more than 95%"}, {"measurement": "autoproteolysis (RP-HPLC–MS)", "setting": "[9]", "value": "substantial autoproteolysis"}, {"measurement": "autoproteolysis", "setting": "[9]; within 4 h of incubation", "value": "approx. 40%"}]}, {"molecule": "Ac-CTLNF [acetylated-CTLNF]", "values": [{"measurement": "relative potency at inducing monomer formation", "setting": "[3]", "value": "P27 > CTLNF > Ac-CTLNF > Ac-TLNF"}]}, {"molecule": "CC(C)(C)NC(=O)[C@@H]1C[C@@H]2CCCC[C@@H]2CN1C[C@@H](O)[C@H](Cc1ccccc1)NC(=O)[C@H](CC(N)=O)NC(=O)c1ccc2ccccc2n1", "note": "[saquinavir]", "values": [{"measurement": "co-elution with PRMDR", "setting": "[1]", "value": "did not elute with PRMDR"}, {"measurement": "co-elution with PRWT", "setting": "[2]", "value": "co-elute with PRWT"}]}, {"molecule": "B1", "values": [{"measurement": "elution of oxidized HIV-2 PR", "setting": "HIV-2 PR dimerization", "value": "consistent with a monomeric form of the PR"}]}]}
